High-throughput results (PubChem)
Only some compounds are listed: those with a hit (about 3.2% of all), similar ones and a draw of the others.
DENV2 CPE: protects cells from dengue virus 2 cytopathic effect; CPE inhibition, % at 9.99 µM; AID 651640; 350,000 tested, 1.7% active; DENV2-infected cells, cytopathic effect rescue, plate reader; in the data active = CPE inhibition above about 20%, passing the limit was not always enough; inconclusive = no clear call, values can overlap the other calls; tested in BHK-21 cells
PfHsp90 yeast 2: reduces growth (ATP signal) of yeast expressing P. falciparum Hsp90; inhibition, % at 9.4 µM; 310,000 tested, 0.32% active; S. cerevisiae expressing PfHsp90, BacTiter-Glo ATP, 48 h; yeast lacking PDR1 and PDR3 efflux regulators; AID 504621;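 active = every replicate shows inhibition above about 80%, whatever the replicate mean, limit read from the data; inconclusive = mean inhibition reaches the set limit but some replicate falls short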
Cneo AK release: Cryptococcus neoformans lysis via adenylate kinase release. lysis activity, % at 15 µM. C. neoformans lysis, adenylate kinase release luminescence, 4 h; normalised: neutral wells 0, clomiphene wells 100. 360,000 tested, 0.2% active;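 active = mean lysis activity across replicates of at least 80%, whatever share of replicates individually reach that level; inactive = mean lysis activity below 80%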
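Assay system: Cryptococcus neoformans yeast cells / Dosing: single-point compound dose / Timing: 4 h at 37 °C static, read 1 h later / Measured by: luminescence of released adenylate kinase using an AK detection reagent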
MLL AF4-AF9 inh: inhibitors of human MLL-AF4/AF9 interaction | inhibition, % at 10 µM | 350,000 tested, 0.47% active | AID 651704 | AlphaScreen, biotin-AF4 peptide binding to FLAG-AF9;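 active = every replicate reaching a set inhibition limit, whatever the replicate mean, cut at about 25% in these data; inconclusive = mean inhibition reaches that limit but some replicates miss it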
Target sequence (P42568 whole entry, looked up): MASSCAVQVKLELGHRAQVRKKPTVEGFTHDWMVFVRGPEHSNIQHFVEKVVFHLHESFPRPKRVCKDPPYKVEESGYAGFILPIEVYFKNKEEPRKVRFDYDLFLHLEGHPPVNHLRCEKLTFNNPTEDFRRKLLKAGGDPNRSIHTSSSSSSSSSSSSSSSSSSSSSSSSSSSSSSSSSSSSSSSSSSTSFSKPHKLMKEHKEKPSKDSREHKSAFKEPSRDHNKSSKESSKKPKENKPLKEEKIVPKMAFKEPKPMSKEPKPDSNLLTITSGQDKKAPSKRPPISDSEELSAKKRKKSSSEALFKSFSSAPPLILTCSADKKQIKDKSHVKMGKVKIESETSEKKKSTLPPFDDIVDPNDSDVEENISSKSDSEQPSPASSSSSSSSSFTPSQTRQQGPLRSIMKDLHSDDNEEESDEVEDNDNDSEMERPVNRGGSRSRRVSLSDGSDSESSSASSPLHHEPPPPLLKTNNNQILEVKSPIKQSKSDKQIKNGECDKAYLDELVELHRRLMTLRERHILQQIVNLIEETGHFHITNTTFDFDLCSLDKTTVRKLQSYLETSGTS
S100A4 inh HTS: blocks human S100A4 binding to myosin IIA peptide | P26447 | S100A4/TAMRA-MyoIIA peptide fluorescence polarization | inhibition, % at 10.7 µM | 360,000 tested, 0.14% active;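 active = mean inhibition of at least 70% across replicates, with every replicate also reaching that level; inconclusive = mean inhibition reaches 70% but some replicates fall short; inactive = mean inhibition below 70%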
Target sequence (P26447 whole entry, looked up): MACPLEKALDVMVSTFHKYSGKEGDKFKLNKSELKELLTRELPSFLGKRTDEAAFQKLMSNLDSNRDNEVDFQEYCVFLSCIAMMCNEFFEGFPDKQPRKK
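Assay system: human S100A4 monomer with TAMRA-labelled myosin IIA peptide / Buffer or medium: Calcium-containing HEPES buffer, pH 7.2 / Reagent: TAMRA-labelled myosin IIA heavy-chain peptide probe, 5 nM / Compound: one dose per compound / Timing: polarization read 5 min after assay mix addition, stable 5–60 min / Benchmarks: neutral control DMSO, positive control TFP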
Ecoli rRNA inh: inhibits bacterial ribosomal RNA function over humanized ribosomes | 350,000 tested, 1.6% active | AID 720706 | E. coli WT GFP vs humanized-ribosome RFP mutants, fluorescence, 24 h; hits give low values; DMSO median 0, no signal -100 | GFP signal change (wild-type ribosome), % (no concentration beside the values);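 active = significant combined selectivity score with lowered wild-type GFP, culture density cut under 30%, mutant RFP and density less affected; inactive = any of these conditions unmet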
Each line names hits and unclear results; the compound was inactive in the other large screens; ! = a repeat was not active.

Cc1oc(-c2ccc(Cl)cc2)cc1C(=O)/C(C#N)=C/Nc1ccccc1	Ecoli rRNA inh -25 (no result: Cneo AK release)
O=C(NCc1ccccc1)c1ccc(Br)o1	none
CCCNC(=O)N1[C@@H](CO)[C@H](c2ccccc2)[C@@H]1CNC(=O)c1cccc(F)c1	none (no result: PfHsp90 yeast 2)
Cn1nc(C(F)(F)F)c(-c2ccc(Br)cc2)c1NC(=O)c1cccnc1	Ecoli rRNA inh -44 (no result: MLL AF4-AF9 inh)
CC(C)NC(=O)N1CC[C@H]2[C@@H]1c1cc(Br)ccc1N(C)[C@H]2CO	DENV2 CPE inconclusive (no result: PfHsp90 yeast 2)
C[C@H](CO)N1C[C@H](C)[C@@H](CN(C)Cc2ccncc2)Oc2c(NS(=O)(=O)c3cccs3)cccc2C1=O	DENV2 CPE 34!
CCC(=O)Nc1ccc2c(c1)C(=O)N(C)C[C@H](OC)[C@@H](C)CN(C(=O)c1ccccn1)[C@H](C)CO2	MLL AF4-AF9 inh 31.7 (no result: DENV2 CPE, PfHsp90 yeast 2)
C[C@@H]1CN([C@H](C)CO)C(=O)CCCn2cc(nn2)CO[C@H]1CN(C)Cc1ccc(C(=O)Nc2ccccc2N)cc1	none (no result: PfHsp90 yeast 2)
COc1ccc(Cl)cc1/C=C/c1ccc2cccc(O)c2n1	none (no result: Cneo AK release)
Cc1noc(C)c1NC(=O)N[C@@H]1C=C[C@H](CC(=O)Nc2ccccc2)O[C@H]1CO	none (no result: PfHsp90 yeast 2)
C[C@H]1CN([C@@H](C)CO)C(=O)c2cc(NS(C)(=O)=O)ccc2O[C@@H]1CN(C)CC1CCCCC1	none (no result: PfHsp90 yeast 2)
CCCCC[C@H]1CN(CCc2ccccc2)C(=O)[C@@H]1CC(=O)NCc1ccc(OC)cc1	DENV2 CPE 24.0
O=[N+]([O-])c1ccc(-c2csc(NN=C3CCCC3)n2)cc1	Ecoli rRNA inh -21.9
CC(C)C#Cc1cnc2c(c1)C(=O)N([C@H](C)CO)C[C@@H](C)[C@H](CN(C)Cc1ccc3c(c1)OCO3)O2	none (no result: PfHsp90 yeast 2)
CCS(=O)(=O)N1CC2(CN(Cc3ccc(F)cc3)[C@H](CO)c3c2c2ccc(OC)cc2n3C)C1	none (no result: PfHsp90 yeast 2, Cneo AK release, S100A4 inh HTS)
COc1ccc(NC(=O)N(C)C[C@@H]2Oc3ccc(NC(=O)CCCCCC(=O)Nc4ccccc4N)cc3CC(=O)N([C@@H](C)CO)C[C@H]2C)cc1	none (no result: PfHsp90 yeast 2)
COc1ccc(CN(C)C[C@@H]2Oc3c(NC(=O)c4cc(C)nn4C)cccc3C(=O)N([C@H](C)CO)C[C@H]2C)cc1	DENV2 CPE 27 (no result: PfHsp90 yeast 2)
C[C@H](CO)N1C[C@H](C)[C@@H](CN(C)C(=O)NC2CCCCC2)Oc2c(NC(=O)c3cnccn3)cccc2C1=O	none (no result: PfHsp90 yeast 2)
COc1cccc(CNc2ccc([N+](=O)[O-])cc2Cl)c1O	Ecoli rRNA inh -50 (no result: Cneo AK release)
CC(=O)NC(c1cccc([N+](=O)[O-])c1)c1ccc2cccnc2c1O (configuration not stated)	none
CC(C)NC(=O)Nc1cccc2c1O[C@@H](CN(C)C(=O)Nc1ccccc1)[C@@H](C)CN([C@@H](C)CO)C2=O	Cneo AK release 103 (no result: DENV2 CPE, PfHsp90 yeast 2)
CCC(=O)Nc1ccc2c(c1)C(=O)N(C)[C@H]1CC[C@H](CC(=O)N[C@H](C)c3ccccc3)O[C@@H]1CO2	none (no result: PfHsp90 yeast 2, Cneo AK release)
C[C@H]1CCCCO[C@H](CN(C)C(=O)Nc2ccc(C(F)(F)F)cc2)[C@@H](C)CN([C@@H](C)CO)C(=O)c2cc(NS(=O)(=O)c3ccc(F)cc3)ccc2O1	none (no result: PfHsp90 yeast 2)
CCCC(=O)Nc1ccc2c(c1)C(=O)N(C)[C@@H]1CC[C@@H](CC(=O)NCc3ccccc3F)O[C@@H]1CO2	none (no result: PfHsp90 yeast 2, MLL AF4-AF9 inh, S100A4 inh HTS)
C[C@H]1CN([C@@H](C)CO)S(=O)(=O)c2ccc(C#Cc3ccccc3)cc2O[C@H]1CN(C)CC1CC1	DENV2 CPE 35 (no result: PfHsp90 yeast 2)
Oc1cccc(C=NN=C2c3ccccc3-c3ccccc32)c1	Ecoli rRNA inh -34 (no result: Cneo AK release)
CCCCNC(=O)C1(C)CCN1C(=O)c1cncc(Br)c1 (configuration not stated)	DENV2 CPE 86 (no result: PfHsp90 yeast 2)
CC(C)NC(=O)Nc1cccc2c1O[C@H](CN(C)C)[C@H](C)CN([C@H](C)CO)C2=O	Cneo AK release 100 (no result: DENV2 CPE, PfHsp90 yeast 2)
O=C(O)c1[nH]c2ccc(Cl)cc2c1CCN1C(=O)c2ccccc2C1=O	none (no result: Cneo AK release)
C[C@@H]1CN([C@@H](C)CO)C(=O)c2cc(NC(=O)CCC(F)(F)F)ccc2O[C@@H]1CN(C)C(=O)Nc1ccc(F)cc1	S100A4 inh HTS 96 (no result: PfHsp90 yeast 2)
CN(CC(=O)Nc1c(Cl)cccc1Cl)C(=O)c1ccc(NS(=O)(=O)c2ccc3[nH]c(=O)[nH]c3c2)cc1	DENV2 CPE 40 (no result: PfHsp90 yeast 2)
COc1ccc(OC)c(/C=C/C(=O)Oc2ccc(C(C)=O)cc2)c1	Ecoli rRNA inh -24
C[C@@H]1CN([C@@H](C)CO)C(=O)Cc2cc(NS(=O)(=O)c3ccc(F)cc3)ccc2O[C@H]1CN(C)S(C)(=O)=O	none (no result: PfHsp90 yeast 2)
C[C@H]1CCCCO[C@@H](CN(C)S(=O)(=O)c2ccc(F)cc2)[C@@H](C)CN([C@@H](C)CO)C(=O)c2cc(NS(=O)(=O)c3cn(C)cn3)ccc2O1	none (no result: PfHsp90 yeast 2)
O=C(C[C@@H]1CC[C@H]2[C@@H](COC[C@H](O)CN2C(=O)Nc2ccccc2)O1)NCc1ccncn1	none (no result: PfHsp90 yeast 2)
Cc1[nH]c2ccccc2c1N=Nc1cc(C(=O)O)cc(C(=O)O)c1	none (no result: PfHsp90 yeast 2)
CC(C)C[C@H]1COCn2nncc2CC[C@@H](Cc2ccccc2)C(=O)N1	none (no result: PfHsp90 yeast 2)
C/C(=N\NC(=O)c1cc(-c2ccc(Cl)s2)[nH]n1)c1ccncc1	MLL AF4-AF9 inh 43, Ecoli rRNA inh -21
CCCCCCCCC/C(=N\O)c1ccccn1	PfHsp90 yeast 2 111 (no result: DENV2 CPE, MLL AF4-AF9 inh, S100A4 inh HTS, Ecoli rRNA inh)
O=C(c1ccc(Cl)cc1)N1CCN(c2cccc3[nH]ccc23)CC1	Ecoli rRNA inh -25 (no result: Cneo AK release)
C[C@@H]1CCCCO[C@@H](CN(C)CC2CCCCC2)[C@@H](C)CN([C@H](C)CO)C(=O)c2cc(NS(=O)(=O)c3ccc(Cl)cc3)ccc2O1	DENV2 CPE 63! (no result: PfHsp90 yeast 2)
CCCCN1CC(N2CCN(Cc3ccccc3)CC2)CS1(=O)=O (configuration not stated)	Ecoli rRNA inh -32 (no result: PfHsp90 yeast 2)
COc1ccc(NC(=O)N2CC[C@@H]3[C@@H](CO)N(C)c4ccc(Br)cc4[C@@H]32)cc1	DENV2 CPE 54 (no result: PfHsp90 yeast 2)
COc1cc([N+](=O)[O-])cc(/C=N\NC(=O)C2COc3ccccc3O2)c1O (configuration not stated)	Ecoli rRNA inh -20 (no result: Cneo AK release)
COCC(=O)N1C[C@@H]2[C@H](c3ccccc31)[C@@H](CO)N2Cc1ccccc1F	none (no result: PfHsp90 yeast 2)
CC=Cc1ccc2n(c1=O)C[C@H]1[C@H](CO)[C@@H](C(=O)N(C)C)N(Cc3cccc(F)c3)[C@@H]21 (mixture of isomers)	DENV2 CPE 56 (no result: PfHsp90 yeast 2)
CC(C)[C@H](NC(=O)C1CC1)C(=O)N1CCC[C@H]1C(=O)NCCc1ccccc1Cl	DENV2 CPE 29 (no result: PfHsp90 yeast 2, Cneo AK release, MLL AF4-AF9 inh)
COC(=O)[C@H]1[C@H](CO)[C@H]2Cn3c(ccc(-c4cccc(F)c4)c3=O)[C@H]2N1Cc1ccncc1	none (no result: PfHsp90 yeast 2, Cneo AK release)
C=CCOC(=O)C(=O)/C=C/c1ccc2c(c1)Cc1ccccc1-2	DENV2 CPE 37!
COc1cc(N=Nc2ccccc2C(=O)O)ccc1O	none
O=C(c1ccccc1)N1CC(=O)N2[C@H](CO)[C@H](c3ccc(/C=C/c4ccccc4)cc3)[C@H]2C1	none (no result: DENV2 CPE, PfHsp90 yeast 2, Cneo AK release, MLL AF4-AF9 inh, S100A4 inh HTS)
COc1ccc(NC(=O)N(C)C[C@@H]2OCCCC[C@@H](C)Oc3ccc(NS(=O)(=O)c4cccs4)cc3C(=O)N([C@@H](C)CO)C[C@H]2C)cc1	none (no result: PfHsp90 yeast 2)
